OXTR potentiator: potentiates the human oxytocin receptor response | activation, % at 3 µM | CHO-OTR cells, Fluo-8 calcium fluorescence, potentiator mode; 0% = oxytocin EC15, 100% = EC100 | AID 2445 | 320,000 tested, 0.061% active;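 active = activation above that plate's cutoff, the mean activation of tested compounds plus 3 SD, cut at about 6.6% in these data, passing the limit was not always enough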
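Material: human OTR in CHO cells. Compound: 3.0 µM, one dose. Timing: compound 6 min at room temperature before oxytocin, 100 s read. Evaluation: % activation of max/min ratio relative to oxytocin controls. Replication: single well per compound, singlicate. Signal: Fluo-8 calcium dye fluorescence.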
TRPML3 agonist: agonists of human TRPML3 channel; HEK293 TRPML3-YFP, Fluo-8 calcium fluorescence; 100% = the carbachol control signal; AID 1448; Q8TDD5; 220,000 tested, 0.29% active; activation, % at 3 µM;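 active = activation above its plate's cutoff, the mean activation of the plate's test wells plus 3 SD, cut at about 12% in these data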
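Test system: TRPML3-YFP stable HEK293 cells. Doses: single point at 3 µM. Incubation: dye loading 1 h 37 °C then 30 min ambient, 125 s read. Signal: Fluo-8 calcium dye fluorescence, ex 470-495, em 515-575 nm. Measure: percent activation from peak-to-basal fluorescence ratio, scaled between DMSO and carbachol.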
TRPN1 ag: agonists of zebrafish TRPN1 channel; 220,000 tested, 0.18% active; AID 1424; HEK293 zebrafish TRPN1-YFP, Fluo-8 calcium fluorescence; 100% = response to 87 µM carbachol; activation, % at 3 µM;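 active = activation above its plate's cutoff, the mean activation of test wells on that plate plus 3 SD, cut at about 19% in these data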
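Material – zebrafish TRPN1-YFP in HEK293 cells · Doses – 3 µM single point · Schedule – dye 1 h 37 °C plus 30 min RT · Signal – Fluo-8 calcium fluorescence, excitation 470-495 nm, emission 515-575 nm · Read-out – % activation versus carbachol response · Control set – carbachol high, DMSO low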
OXTR ag: human OXTR agonism | CHO-OTR cells, Fluo-8 calcium fluorescence; normalized: DMSO 0%, oxytocin 100% | P30559 | 320,000 tested, 0.32% active | activation, % at 3 µM;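 active = activation above the mean of all tested compounds plus 3 SD, cutoff set per screening run, cut at about 20% in these data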;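 also: peak over basal fluorescence ratio from a 100 s FLIPR kinetic read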
V1aR counter: activates human V1a receptor in oxytocin agonist counter-screen. P37288. CHO-V1R cells, Fluo-8 calcium fluorescence, agonist mode; 0% DMSO, 100% 3 nM vasopressin. activation, % at 3 µM. 320,000 tested, 0.25% active. AID 2797;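 active = activation above the mean activation of all tested compounds plus 3 SD, per screening run, cut at about 20% in these data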;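 also: signal is peak over basal fluorescence ratio across a 100 second FLIPR read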
Target sequence (P37288 whole entry, looked up): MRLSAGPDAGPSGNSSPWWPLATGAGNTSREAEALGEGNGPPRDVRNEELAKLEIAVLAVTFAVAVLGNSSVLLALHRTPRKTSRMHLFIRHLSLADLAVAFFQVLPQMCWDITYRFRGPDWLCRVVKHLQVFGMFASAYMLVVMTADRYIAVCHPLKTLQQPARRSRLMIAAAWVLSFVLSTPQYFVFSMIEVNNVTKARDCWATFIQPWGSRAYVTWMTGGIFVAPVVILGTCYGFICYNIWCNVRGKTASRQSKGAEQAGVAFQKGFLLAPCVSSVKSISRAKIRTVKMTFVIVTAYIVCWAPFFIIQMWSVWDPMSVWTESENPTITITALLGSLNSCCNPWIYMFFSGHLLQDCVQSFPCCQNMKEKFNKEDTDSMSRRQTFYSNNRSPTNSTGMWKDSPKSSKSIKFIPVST
OXTR ag confirm: human OXTR agonism, confirmation. shares compounds with OXTR ag. CHO-OTR cells, Fluo-8 calcium fluorescence, agonist. activation, % at 3 µM. 390 tested, 20% active. AID 434963;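 active = mean activation above about 20% derived from the earlier single-dose screen, limit read from the data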;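 also: peak over minimum fluorescence ratio per well during a 100 second FLIPR read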
V1R ag counter 3x: V1R agonism in triplicate, counter-screen for OXTR agonists. shares compounds with OXTR ag. CHO-V1R cells, Fluo-8 calcium fluorescence, agonist. activation, % at 3 µM. 390 tested, 10% active. AID 434991;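 active = mean activation over triplicate exceeds the hit threshold set in the earlier primary screen, cut at about 20% in these data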;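 also: peak over basal fluorescence ratio within a 100 second read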
A number is an active result; 0 = inactive; - = not tested or not shown. The list is not random: actives were taken first. Their share in the collection is about 0.55%.

SMILES	OXTR potentiator	TRPML3 agonist	TRPN1 ag	OXTR ag	V1aR counter	OXTR ag confirm	V1R ag counter 3x
CN1CCN(C2Cc3ccccc3Sc3cc(C(F)(F)F)ccc32)CC1 (configuration not stated)	0	-	-	24.4	0	0	0
CCOCCCNc1nc2c(C)cccn2c(=O)c1/C=C1\SC(=S)N(CC(C)C)C1=O	0	0	0	0	0	-	-
CC1=CC(=O)C=C(C)C1=NOS(=O)(=O)c1ccccc1	-	0	0	-	-	-	-
Cn1c(N)c(S(=O)(=O)N2CCN(c3cccc(Cl)c3)CC2)c(=O)n(C)c1=O	0	-	-	0	0	-	-
CC1(c2ccc([N+](=O)[O-])cc2)NC(=O)N(CC(=O)Nc2cccnc2Cl)C1=O (configuration not stated)	0	-	-	21	0	0	0
Cc1c(C(=O)Nc2cccc(F)c2)cnn1-c1ccccc1	0	-	-	0	0	-	-
CC1(c2ccc(OC(F)F)cc2)NC(=O)N(CC(=O)Nc2ccc(Cl)cc2F)C1=O (configuration not stated)	0	-	-	34	0	24	22
Nc1cc(=O)[nH]c(SCc2ccc(Cl)cc2Cl)n1	0	-	-	21.6	0	0	0
Cc1csc(N/N=C/c2ccc([N+](=O)[O-])cc2)n1	0	-	-	0	0	-	-
CCOc1ccccc1OCC(=O)Nc1ccc(OC)c(S(=O)(=O)N2CCCCC2)c1	0	-	-	0	0	-	-
CCCN(CC(=O)Nc1ccccc1C)C(=O)C1CC(=O)N(c2cccc(C)c2C)C1 (configuration not stated)	0	-	-	0	0	-	-
CC(Oc1cccc(Cl)c1)C(=O)Nc1ccc(S(=O)(=O)N(C)C2CCN(C)CC2)cc1 (configuration not stated)	0	-	-	22	0	0	0
O=C(CCC(=O)c1ccc(Oc2ccccc2)cc1)Nc1ccc(C(=O)O)cc1	0	-	-	0	0	-	-
Cc1ccc(NC2CCCN(C(=O)C3CCCCC3)C2)cc1C (configuration not stated)	0	-	-	0	0	-	-
CCN(CC(=O)Nc1c(F)cccc1F)C(=O)c1ccccn1	0	-	-	0	0	-	-
COC(=O)C1=C(C)N(Cc2ccccc2)C(=NCc2cccc(Cl)c2)N[C@H]1c1cccc(F)c1	0	-	-	22.0	0	0	0
COc1ccc(-n2c(O)c(/C=N/NS(=O)(=O)c3ccc(C)cc3)c3ccccc3c2=O)cc1OC	0	0	0	32	0	0	0
Cc1c(C)c2ccc(OCC(=O)NCCN3CCOCC3)cc2oc1=O	0	-	-	0	0	-	-
CCOc1ccc(CN(C)c2ccc(S(=O)(=O)N3CCN(C)CC3)cc2[N+](=O)[O-])cc1OC	0	-	-	22	0	0	0
COc1ccc(N=C2SCC(=O)N2CCc2ccc(OC)c(OC)c2)cc1	0	0	0	0	0	-	-
COc1ccc(-c2sc3cc(OC)c(OC)cc3c2-c2ccc(O)cc2)cc1	0	-	-	0	0	-	-
Cc1ccccc1COC(=O)CCCC1=NS(=O)(=O)c2ccccc2N1	0	-	-	23.6	0	0	0
COc1ccc(OC)c(NC(=O)Cc2nn(C)c(=O)c3ccccc23)c1	0	0	0	20	0	0	0
COc1ccc(CN2CCN(CC(O)Cn3c4ccccc4c4ccccc43)CC2)cc1 (configuration not stated)	0	0	0	24.2	0	0	0
COc1ccccc1N(CCC#N)C(=S)Nc1ccc(S(=O)(=O)N2CCOCC2)cc1	0	-	-	0	0	-	-
SMILES	OXTR potentiator	TRPML3 agonist	TRPN1 ag	OXTR ag	V1aR counter	OXTR ag confirm	V1R ag counter 3x
O=C(/C=C/c1ccc(Cl)cc1Cl)OCC(=O)N1CCCC1	0	-	-	0	0	-	-
Cc1noc(C)c1COc1ccc(C(=O)N2CCC(C(N)=O)CC2)cc1	0	-	-	0	0	-	-
CCOc1ccc(/C=C2\SC(=S)NC2=O)cc1OC	0	0	0	0	0	-	-
C=CCN1C=CC(=CC=C(C#N)C#N)C=C1	0	0	0	22.6	0	24.7	30.1
CCOc1ccc(NC(=O)C(C)Oc2ccc(C#N)cc2)cc1S(=O)(=O)N1CCCC1 (configuration not stated)	0	-	-	19.6	0	0	0
Cc1cc(C)c(S(=O)(=O)N2CCOCC2)c(C)c1N(C)S(=O)(=O)c1ccccc1	0	-	-	0	0	-	-
CN(/N=C/c1ccc(-c2ccc([N+](=O)[O-])cc2)o1)c1ccccc1	0	-	-	23	0	96	100
Cc1cccc(C(=O)NC(=S)NNC(=O)Cc2ccccc2)c1	0	0	0	25	0	45	58
O=c1c2cc(NC(=S)NCCCN3CCC(Cc4ccccc4)CC3)ccc2nc2n1CCCCC2	0	0	0	19.9	0	0	0
CCN(CC)S(=O)(=O)c1ccc(OCC2CCCCO2)c([N+](=O)[O-])c1 (configuration not stated)	0	-	-	0	0	-	-
CC(=O)n1cc([C@H]2C=C(C(N)=O)O[C@@H](OCc3ccc(CO)cc3)C2)c2ccccc21	0	-	-	19.7	0	0	0
O=[N+]([O-])c1ccc(O)c(-c2cc(C(F)(F)F)nc(-c3ccccc3)n2)c1	0	-	-	25.9	0	0	0
O=C(COC(=O)COc1ccc(Cl)cc1Br)NC1CC1	0	-	-	0	0	-	-
NS(=O)(=O)c1ccc(CCNCc2cc(Cl)ccc2OCc2ccccc2)cc1	0	-	-	22	0	0	0
CN(CC(=O)O/N=C(\N)c1ccccn1)S(=O)(=O)c1ccccc1	0	0	0	0	0	-	-
Cc1ccc(OC(=O)c2ccc(Br)o2)cc1	0	0	0	27	0	0	0
CCc1ccc(OCCNc2cc(N3CCNC(C)C3)ccc2[N+](=O)[O-])cc1 (configuration not stated)	0	-	-	0	0	-	-
COc1cc(CNCCc2c[nH]c3ccccc23)ccc1OCc1ccc(F)cc1	0	0	0	22	0	0	0
Cc1ccc(OCc2nnc(SCC(=O)Nc3sc(C)c(C)c3C#N)n2C)cc1	0	0	0	20.9	0	0	0
Cc1c(CC(=O)N2CCC(C(=O)O)CC2)c(=O)oc2cc3c(cc12)CCC1(CCCCC1)O3	0	-	-	0	0	-	-
COc1ccccc1-[n+]1c(C)cc(/C=C2\Sc3ccccc3N2C)cc1C	0	11.8	26.0	25.5	0	26.0	25.6
CN(C)C=Nc1nonc1-c1ccccc1	0	0	0	0	0	-	-
Cc1ccc(S(=O)(=O)c2nnn3c2nc(NC2CCN(Cc4ccccc4)CC2)c2ccccc23)cc1C	0	-	-	20	0	0	0
COc1cccc(OC)c1C(=O)Nc1ccnn1C	0	-	-	0	0	-	-

From PubChem
